Experiments:
[1] = tested on: HL-60 human leukemia cell line; test: MTT cell viability assay, HL-60; type: cell-based; conditions: HL-60, 48 h, read-out: IC50 HL-60
Outline: (§1)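 Logarithmically growing cells were used: HL-60 and NCI-H460 in RPMI-1640 with 10% FBS and L-glutamine; Hep3B in DMEM/F12 with 10% FBS; Detroit 551 in DMEM with 10% FBS and L-glutamine. Cells were exposed to a range of test compound concentrations or DMSO vehicle for 48 h at 37 °C, then incubated with MTT (1 mg/mL in PBS) for 2 h. Absorbance was read at 570 nm, corrected at 630 nm.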

[2] = tested on: Hep3B human hepatoma cell line; test: MTT cell viability assay, Hep3B; type: cell-based; conditions: 48 h, read-out: IC50 Hep3B
Outline: as §1

[3] = tested on: NCI-H460 non-small cell lung cancer cell line; test: MTT cell viability assay, NCI-H460; type: cell-based; conditions: Homo sapiens, NCI-H460, 48 h, read-out: IC50 NCI-H460
Outline: as §1

[4] = tested on: Detroit 551 human skin fibroblast cell line; test: MTT cell viability assay, Detroit 551; type: cell-based; conditions: Detroit 551, 48 h, read-out: IC50 Detroit551
Outline: as §1

[5] = tested on: NCI-60 human cancer cell line panel; test: NCI-60 human cancer cell line panel screen; type: cell-based; conditions: NCI-60 panel mean
K562 leukemia = test: NCI-60 screen, K562; type: cell-based, human
SR leukemia = test: NCI-60 screen, SR; type: cell-based, human
[6] = tested on: NCI-H522 non-small cell lung cancer; test: NCI-60 screen, NCI-H522; type: cell-based, human; conditions: NCI-522 non-small cell lung cancer
SW-620 colon cancer = test: NCI-60 screen, SW-620; type: cell-based, human
M14 melanoma = test: NCI-60 screen, M14; type: cell-based, human
MDA-MB-435 melanoma = test: NCI-60 screen, MDA-MB-435; type: cell-based, human
Hep3B cells [7] = test: Cell cycle distribution by flow cytometry in Hep3B cells; type: cell-based, human; conditions: 24 h
Outline: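 Hep3B cells were treated for 24 h with DMSO vehicle, test compound at 0.1, 0.3, 1 or 3 μM, or 1 μM reference antimitotics (vinblastine, colchicine, paclitaxel). Cells were stained with propidium iodide and analysed by flow cytometry. Data are mean ± SEM of three independent experiments.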

Hep3B cells [8] = test: Western blot of caspase and PARP cleavage in Hep3B cells; type: cell-based, human; conditions: 48 h treatment
Hep3B cells [9] = test: In vivo; type: cell-based, human; conditions: 1 μM, 24 h
Outline: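 Hep3B cells were treated for 24 h with DMSO vehicle, 1 μM test compound, or 1 μM reference antimitotics. Cells were washed in ice-cold PBS and lysed 5 min at 37 °C in hypotonic buffer (20 mM Tris-HCl pH 6.8, MgCl2, EGTA, 0.5% IGEPAL, protease inhibitors), then spun 15,000 ×g for 10 min at 25 °C. Supernatant (soluble) and sonicated pellet (polymerized) fractions were western-blotted for α-tubulin, β-tubulin and β-actin.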

Hep3B xenograft = Hep3B xenograft nude mice model; type: in vivo, Balb/c nude mice
Outline: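 Male Balb/c nude mice (4–6 weeks, 18–20 g, SPF) received 2 × 10^6 Hep3B cells s.c. in the right flank. At tumor volume >100 mm3 (day 0), mice were grouped (n = 8). The water-soluble phosphate prodrug was given i.v. at 10, 20 or 40 mg/kg, five days/week for 3 weeks; doxorubicin i.v. served as reference. Tumor size (length × width² × 0.5) and body weight were recorded every 7 days to day 21; T/C was calculated.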

Structure (SMILES) | IC50 [1] | IC50 [2] | IC50 [3] | IC50 [4] | other results
COc1cccc(-c2cc(=O)c3c(C)ccnc3[nH]2)c1 [6a, 2-(3-Methoxyphenyl)-5-methyl-1,8-naphthyridin-4(1H)-one] | 30 nM | 130 nM | 180 nM | > 5000 nM | 
COc1cccc(-c2cc(=O)c3cc(C)cnc3[nH]2)c1 [6b, 2-(3-Methoxyphenyl)-6-methyl-1,8-naphthyridin-4(1H)-one] | 60 nM | 120 nM | 140 nM | > 2500 nM | 
COc1cccc(-c2cc(=O)c3c(C)cc(C)nc3[nH]2)c1 [6c, 2-(3-Methoxyphenyl)-5,7-dimethyl-1,8-naphthyridin-4(1H)-one] | 330 nM | 730 nM | 750 nM | > 50000 nM | 
COc1cccc(-c2cc(=O)c3cc(Cl)cnc3[nH]2)c1 [6d, 6-Chloro-2-(3-methoxyphenyl)-1,8-naphthyridin-4(1H)-one] | 30 nM | 100 nM | 100 nM | > 50000 nM | 
COc1cccc(-c2cc(=O)c3cc(F)cnc3[nH]2)c1 [6e, 6-Fluoro-2-(3-methoxyphenyl)-1,8-naphthyridin-4(1H)-one] | 70 nM | 200 nM | 240 nM | > 5000 nM | 
COc1cnc2[nH]c(-c3cccc(F)c3)cc(=O)c2c1 [6g, 2-(3-Fluorophenyl)-6-methoxy-1,8-naphthyridin-4(1H)-one] | 20 nM | 20 nM | 50 nM | > 10000 nM | 
COc1cnc2[nH]c(-c3cccc4ccccc34)cc(=O)c2c1 [6h, 6-Methoxy-2-(naphthalen-1-yl)-1,8-naphthyridin-4(1H)-one] | 40 nM | 50 nM | 850 nM | > 25000 nM | 
COc1cnc2[nH]c(-c3csc4ccccc34)cc(=O)c2c1 [6i, 2-(Benzo[b]thiophen-3-yl)-6-methoxy-1,8-naphthyridin-4(1H)-one] | 40 nM | 90 nM | 160 nM | > 10000 nM | 
Cc1ccnc2[nH]c(-c3cccc(O)c3)cc(=O)c12 [7a, 2-(3-Hydroxyphenyl)-5-methyl-1,8-naphthyridin-4(1H)-one] | 30 nM | 170 nM | 200 nM | > 50000 nM | average logGI50 (MID) [5]: −6.30; logGI50 (K562 leukemia): less than −7.00; logGI50 (SR leukemia): less than −7.00; logGI50 [6]: less than −7.00; logGI50 (SW-620 colon cancer): less than −7.00; logGI50 (M14 melanoma): less than −7.00; logGI50 (MDA-MB-435 melanoma): less than −7.00; cell population at G2/M phase (Hep3B cells [7]; 0.1-3 μM): significant cell population accumulation at G2/M phase in a concentration-dependent manner; sub-G1 phase population (Hep3B cells [7]): predominant increase in sub-G1 phase; cleavage of caspases and PARP (Hep3B cells [8]): concentration-dependent increase in the cleavage of caspase-8, -9, -3, and PARP; tubulin content in cytoskeleton (polymerized) fraction (Hep3B cells [9]): decreased both α-tubulin and β-tubulin contents in the cytoskeleton fraction
Cc1cnc2[nH]c(-c3cccc(O)c3)cc(=O)c2c1 [7b, 2-(3-Hydroxyphenyl)-6-methyl-1,8-naphthyridin-4(1H)-one] | 80 nM | 440 nM | 450 nM | > 2500 nM | 
Cc1cc(C)c2c(=O)cc(-c3cccc(O)c3)[nH]c2n1 [7c, 2-(3-Hydroxyphenyl)-5,7-dimethyl-1,8-naphthyridin-4(1H)-one] | 290 nM | 680 nM | 1300 nM | > 100000 nM | 
O=c1cc(-c2cccc(O)c2)[nH]c2ncc(Cl)cc12 [7d, 6-Chloro-2-(3-hydroxyphenyl)-1,8-naphthyridin-4(1H)-one] | 110 nM | 340 nM | 200 nM | > 100000 nM | 
O=c1cc(-c2cccc(O)c2)[nH]c2ncc(F)cc12 [7e, 6-Fluoro-2-(3-hydroxyphenyl)-1,8-naphthyridin-4(1H)-one] | 140 nM | 380 nM | 700 nM | > 100000 nM | 
O=c1cc(-c2cccc(F)c2)[nH]c2nccc(O)c12 [7f, 2-(3-Fluorophenyl)-5-hydroxy-1,8-naphthyridin-4(1H)-one] | 820 nM | 1820 nM | 2480 nM | > 100000 nM | 
O=c1cc(-c2cccc(F)c2)[nH]c2ncc(O)cc12 [7g, 2-(3-Fluorophenyl)-6-hydroxy-1,8-naphthyridin-4(1H)-one] | 80 nM | 160 nM | 860 nM | > 100000 nM | 
O=c1cc(-c2cccc3ccccc23)[nH]c2ncc(O)cc12 [7h, 6-Hydroxy-2-(naphthalen-1-yl)-1,8-naphthyridin-4(1H)-one] | 480 nM | 460 nM | 1340 nM | > 100000 nM | 
O=c1cc(-c2csc3ccccc23)[nH]c2ncc(O)cc12 [7i, 2-(Benzo[b]thiophen-3-yl)-6-hydroxy-1,8-naphthyridin-4(1H)-one] | 570 nM | 1070 nM | 390 nM | 10000 nM | 
CC(=O)O[C@H]1C(=O)[C@@]2(C)[C@H]([C@H](OC(=O)c3ccccc3)[C@]3(O)C[C@H](OC(=O)[C@H](O)[C@@H](NC(=O)c4ccccc4)c4ccccc4)C(C)=C1C3(C)C)[C@]1(OC(C)=O)CO[C@@H]1C[C@@H]2O [Taxol, reference compound] | 2 nM | 500 nM | 5 nM |  | 
Cc1ccnc2[nH]c(-c3cccc(OP(=O)(O)O)c3)cc(=O)c12 [compound 11, 3-(5-Methyl-4-oxo-1,4-dihydro-1,8-naphthyridin-2-yl)phenyl dihydrogen phosphate] |  |  |  |  | Hep3B inhibitory activity compared with doxorubicin (Hep3B xenograft; i.v. 20 mg/kg): exceeded that of 5 mg/kg doxorubicin; Hep3B tumor weight (Hep3B xenograft; i.v. 40 mg/kg): 78.6 % of the control; body weight changes (Hep3B xenograft; i.v. 10, 20, 40 mg/kg, during antitumor evaluation): no significant body weight changes; inhibition of Hep3B tumor growth (Hep3B xenograft; i.v. 10, 20 and 40 mg/kg/day, five days per week, three weeks): dose- and time-dependent inhibition of Hep3B tumor growth
